Key:
H441 and Calu-3 cells = assay: Cell-proliferation, H441 and Calu-3 reported together; format: cell-based, human; settings: for effect on Bn-stimulated increase in cell-proliferation: H441 and Calu-3 cells, Bn 1 μM, 24 hr, CCK-8 and MTS
p44/42 = p44/42 MAPK phosphorylation; format: cell-based, human
Akt = Akt phosphorylation; format: cell-based, human
EGFR = EGFR phosphorylation; format: cell-based, human; settings: for EC50, EGFR phosphorylation: mean ± SEM of three independent experiments
Outline: (§1)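 H441 or H2087 cells at 80% confluence were serum-starved overnight, then given Bn (0.1-100 nM) or NRG-1 (0.1-100 ng/mL) for 3 min. Cells were lysed in RIPA buffer (pH 7.6) and protein was measured by BCA. Lysates were run on a 4–20% gel and blotted for phospho-EGFR Tyr1068, HER2 Tyr1248 and HER3 Tyr1289, with tubulin as loading control. Bands were read by densitometry as % basal; mean ± SEM, ≥3 experiments.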

HER2 = HER2 phosphorylation; format: cell-based, human; settings: for EC50, HER2 phosphorylation: mean ± SEM of three independent experiments
Outline: as §1

HER3 = HER3 (Homo sapiens, UniProt P21860); assay: HER3 phosphorylation; format: cell-based; settings: for EC50, HER3 phosphorylation: mean ± SEM of three independent experiments
Outline: as §1

EGFR, HER2, and HER3 = assay: EGFR, HER2 and HER3 phosphorylation reported together; format: cell-based, human
Outline: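 Time course: serum-starved (overnight) H441, H2087 or Calu-3 cells were stimulated with Bn 100 nM or NRG-1 100 ng/mL for 3-60 min. Cells were lysed in RIPA and blotted for phospho-EGFR (Tyr1068), HER2 (Tyr1248) and HER3 (Tyr1289) using primary antibodies at 1:1000 overnight at 4 °C. Tubulin served as loading control, and background-subtracted densitometry was expressed as % of basal.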

HER3/EGFR = HER3/EGFR heterodimerization; format: cell-based, human; settings: H441 and Calu-3 cells; 100 nM Bn or 100 ng/mL NRG-1
Outline: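 Serum-starved (overnight) 80%-confluent cells treated with test peptide (100 nM) or reference ligand (100 ng/mL); lysed in RIPA (pH 7.6), sonicated, cleared. 800 μg protein with anti-HER3 antibody, 1 hr at 4 °C, then protein A/G agarose overnight at 4 °C; five RIPA washes. Immunoblotted for partner receptors by chemiluminescence; background-subtracted densitometry as ratio to untreated control; whole-extract tubulin as loading control.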

HER3/HER2 = HER3/HER2 heterodimerization; format: cell-based, human; settings: H441 and Calu-3 cells; 100 nM Bn or 100 ng/mL NRG-1
Outline: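 Serum-starved H441 and Calu-3 cells received no addition, 100 nM Bn or 100 ng/mL NRG-1. RIPA lysate (800 μg protein) was incubated with anti-HER3 antibody for 1 hr at 4 °C, then with protein A/G agarose overnight at 4 °C. Beads were washed five times in RIPA and boiled in Laemmli buffer. Partners were detected by Western blot, with tubulin from whole-cell extract as loading control; values are given as ratio to control.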

[1] = Wortmannin 1 μM or LY294002 10 μM
[2] = H441 cells, NRG-1 0.1-100 ng/mL, 3 min
[3] = H2087 cells, 100 nM Bn or 100 ng/mL NRG-1, 3 min
[4] = H441 cells, dose-response, 3 min, Bn 100 nM maximal, NRG-1 0.1-100 ng/mL
[5] = Calu-3 cells, Bn 100 nM or NRG-1 100 ng/mL

`O=c1cc(N2CCOCC2)oc2c(-c3ccccc3)cccc12` [LY294002] was tested, and the “effect on Bn-stimulated increase in cell-proliferation” value (“effect on Bn-stimulated increase” below) (H441 and Calu-3 cells; [1]) was “no significant effect”.

`COC[C@H]1OC(=O)c2coc3c2[C@@]1(C)C1=C(C3=O)[C@@H]2CCC(=O)[C@@]2(C)C[C@H]1OC(C)=O` [Wortmannin, wortmannin] was tested, and the “effect on Bn-stimulated increase” value (H441 and Calu-3 cells; [1]) was “no significant effect”.

In the case of `COc1cc2ncnc(Nc3ccc(F)c(Cl)c3)c2cc1OCCCN1CCOCC1` [gefitinib], the “effect on Bn-stimulated phosphorylation of p44/42” value (p44/42; H441 cells, gefitinib 10 μg/mL or EGFR knockdown, Bn 100 nM, 15 min) is reported as “did not affect”, the activity at 10 µg/mL (p44/42; Homo sapiens, NCI-H441, read-out: basal phosphorylation of p44/42 (% of control)) is reported as 75% and the “effect on Bn-induced increment of Akt phosphorylation” value (Akt) is reported as “no significant inhibitory effect”. The activity at 10 µg/mL (Akt; Homo sapiens, NCI-H441, read-out: basal phosphorylation of Akt (% of control)) was 79%, the “effect on Bn-stimulated increase” value (H441 and Calu-3 cells; gefitinib 10 μg/mL) was “no effect” and the activity at 10 µg/mL (H441 and Calu-3 cells; Homo sapiens, 24 h, read-out: basal stimulation (% of control)) was 36 to 45%.

For neuregulin-1 [NRG-1], the “EC50, EGFR phosphorylation” value (EGFR; [2]) was 4.9 ± 0.9 ng/mL, the “maximum EGFR phosphorylation (fold increase)” value (EGFR; [3]) was 5.2 fold and the “EC50, EGFR phosphorylation” value (EGFR; H2087 cells, NRG-1, 3 min) was 9.7 ± 1.3 ng/mL. The “EC50, HER2 phosphorylation” value (HER2; [2]) was 16.3 ± 3.4 ng/mL, the “maximal HER2 phosphorylation (fold increase)” value (HER2; [4]) was 34 fold and the “HER2 phosphorylation (fold increase)” value (HER2; [3]) was 22 fold. For the same molecule, the “duration of HER2 phosphorylation” value (HER2; H2087 cells, NRG-1 100 ng/mL) was “prolonged phosphorylation”, the “EC50, HER2 phosphorylation” value (HER2; H2087 cells, NRG-1, 3 min) was 7.8 ± 2.0 ng/mL and the “phosphorylation of HER3 maintained at 60 minutes (fold increase)” value (HER3; H441 cells, NRG-1 100 ng/mL, 60 minutes, p < 0.05 vs. control) was 20 fold. The “maximal HER3 phosphorylation (fold increase)” value (HER3; [4]) was 44 fold, the “HER3 phosphorylation (fold increase)” value (HER3; [3]) was 21 fold and the “duration of HER3 phosphorylation” value (HER3; H2087 cells, NRG-1 100 ng/mL) was “prolonged phosphorylation”. The “phosphorylation of p44/42 at 60 minutes” value (p44/42; [5]) was “still present”, the “stimulation time of maximum phosphorylation of p44/42” value (p44/42; H441, H2087 and Calu-3 cells, Bn 100 nM or NRG-1 100 ng/mL) was 15 min and the “phosphorylation of p44/42 at 60 minutes” value (p44/42; H441 and H2087 cells, Bn 100 nM or NRG-1 100 ng/mL) was “not maintained at 60 minutes”. For the same molecule, the “time of maximum phosphorylation of Akt” value (Akt; H441, H2087 and Calu-3 cells, NRG-1 100 ng/mL) was 60 min, the “stimulation time of maximum EGFR, HER2 and HER3 phosphorylation” value (EGFR, HER2, and HER3; [5]) was 30 to 60 min and the “maximal stimulation compared with Bn” value (EGFR, HER2, and HER3; H441, H2087 and Calu-3 cells, Bn 100 nM, NRG-1 100 ng/mL) was “greater than that seen with Bn”. The “time of maximum phosphorylation of EGFR, HER2, and HER3” value (EGFR, HER2, and HER3; H441 cells, Bn 100 nM or NRG-1 100 ng/mL) was 3 min, the HER3/EGFR heterodimerization (HER3/EGFR) was “induced HER3/EGFR” and the HER3/HER2 heterodimerization (HER3/HER2) was “HER3/HER2 heterodimerization in both cell-lines”.

B1: neuregulin-1 (protein)
chain: TSHLVKCAEKEKTFCVNGGECFMVKDLSNPSRYLCKCPNEFTGDRCQNYVMASFYKHLGIEFMEAEELYQK
modifications: the alternative R&D product is the beta1 ECD (2-246)
B1 was tested, and the “EC50, HER3 phosphorylation” value (HER3; [2]) was 14.3 ± 1.7 ng/mL and the “EC50, HER3 phosphorylation” value (HER3; H2087 cells, NRG-1, 3 min) was 8.1 ± 1.7 ng/mL.
